Measured values from ChEMBL document CHEMBL3098111, “Discovery of 2,5-diarylnicotinamides as selective orexin-2 receptor antagonists (2-SORAs)” (Bioorg Med Chem Lett, 2013).
Calls of active or inactive are those of the source. No cut-off for these calls is given here.

Legend:
[1] = target: cGMP-dependent 3',5'-cyclic phosphodiesterase (Homo sapiens) (UniProt O00408); experiment: Inhibition of human PDE2 at 100 uM relative to control
[2] = target: T1, GABA-A receptor; alpha-1/beta-3/gamma-2 (Homo sapiens) (UniProt P14867+P18507+P28472); experiment: Inhibition of human GABA alpha1beta3gamma2 receptor at 10 uM relative to control; assay type: protein-complex assay
Rattus norvegicus [3] = organism: Rattus norvegicus; experiment: Inhibition of rat GABAA central type receptor muscimol binding site at 10 uM relative to control
[4] = target: Cysteinyl leukotriene receptor 1 (Homo sapiens) (UniProt Q9Y271); experiment: Inhibition of human CysLT1 receptor at 10 uM relative to control
[5] = target: T2, 5-hydroxytryptamine receptor 1A (Homo sapiens) (UniProt P08908); experiment: Inhibition of human 5-HT1A receptor at 10 nM relative to control
T2 sequence (whole entry): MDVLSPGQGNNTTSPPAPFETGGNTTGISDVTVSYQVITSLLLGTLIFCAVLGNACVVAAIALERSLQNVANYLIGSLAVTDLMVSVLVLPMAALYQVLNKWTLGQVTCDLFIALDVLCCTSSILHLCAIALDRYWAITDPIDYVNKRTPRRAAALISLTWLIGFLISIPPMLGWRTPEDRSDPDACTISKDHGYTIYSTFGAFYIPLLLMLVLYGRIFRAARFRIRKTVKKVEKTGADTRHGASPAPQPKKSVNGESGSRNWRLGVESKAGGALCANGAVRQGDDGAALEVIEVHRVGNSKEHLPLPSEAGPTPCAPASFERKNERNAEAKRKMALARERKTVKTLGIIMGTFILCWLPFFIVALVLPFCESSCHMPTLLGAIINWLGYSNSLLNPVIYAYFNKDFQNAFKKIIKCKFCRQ

[6] = target: C-C chemokine receptor type 5 (Homo sapiens) (UniProt P51681); experiment: Inhibition of human CCR5 at 10 uM relative to control
[7] = target: 5-hydroxytryptamine receptor 1B (Rattus norvegicus) (UniProt P28564); experiment: Inhibition of rat 5-HT1B receptor at 10 nM relative to control
[8] = target: Neuropeptide Y receptor type 2 (Homo sapiens) (UniProt P49146); experiment: Inhibition of human neuropeptide YY2 receptor at 10 uM relative to control
[9] = target: Neuromedin-K receptor (Homo sapiens) (UniProt P29371); experiment: Inhibition of human NK3 receptor at 10 uM relative to control
Homo sapiens [10] = organism: Homo sapiens; experiment: Inhibition of human nicotinic acetylcholine receptor at 10 uM relative to control
[11] = target: Phosphodiesterase 4 (Homo sapiens) (UniProt P27815+Q08499+Q07343+Q08493); experiment: Inhibition of human PDE4 at 100 uM relative to control; assay type: protein assay
[12] = target: Macrophage metalloelastase (Homo sapiens) (UniProt P39900); experiment: Inhibition of human MMP-12 at 10 uM relative to control
[13] = target: Somatostatin receptor type 5 (Homo sapiens) (UniProt P35346); experiment: Inhibition of human SST5 receptor at 10 uM relative to control
Homo sapiens [14] = organism: Homo sapiens; experiment: Selectivity ratio of Ki for human orexin-1 receptor to Ki for human orexin-2 receptor
Summary of the method: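 Radioligand binding: a high-affinity radioligand was bound to membranes from human cells overexpressing OX1R or OX2R, and inhibition of that binding was measured and expressed as Ki. The ratio is the OX1R Ki divided by the OX2R Ki.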

[15] = target: Alpha-1D adrenergic receptor (Homo sapiens) (UniProt P25100); experiment: Inhibition of human alpha1D adrenergic receptor at 10 uM relative to control
[16] = target: Beta-1 adrenergic receptor (Homo sapiens) (UniProt P08588); experiment: Inhibition of human beta1 adrenergic receptor at 10 uM relative to control
[17] = target: Cannabinoid receptor 1 (Homo sapiens) (UniProt P21554); experiment: Inhibition of human CB1 receptor at 10 uM relative to control
[18] = target: T3, 5-hydroxytryptamine receptor 2B (Homo sapiens, UniProt P41595); experiment: Inhibition of human 5-HT2B receptor at 0.1 uM relative to control
[19] = target: Small conductance calcium-activated potassium channel (Rattus norvegicus) (UniProt P70604+P70606+P70605); experiment: Inhibition of rat potassium channel [SKCA] at 10 uM relative to control; assay type: protein assay
[20] = target: Galanin receptor type 1 (Homo sapiens) (UniProt P47211); experiment: Inhibition of human GAL1 receptor at 10 uM relative to control
[21] = target: T2, 5-hydroxytryptamine receptor 1A (Homo sapiens); experiment: Inhibition of human 5-HT1A receptor at 10 uM relative to control
[22] = target: T3, 5-hydroxytryptamine receptor 2B; experiment: Inhibition of human 5-HT2B receptor at 1 uM relative to control
[23] = target: Prostaglandin D2 receptor (Homo sapiens) (UniProt Q13258); experiment: Inhibition of human prostanoid DP receptor at 10 uM relative to control
[24] = target: Peroxisome proliferator-activated receptor gamma (Homo sapiens) (UniProt P37231); experiment: Inhibition of human PPARgamma at 10 uM relative to control
[25] = target: T1, GABA-A receptor; alpha-1/beta-3/gamma-2 (Homo sapiens); experiment: Inhibition of human GABA alpha1beta3gamma2 receptor muscimol binding site at 10 uM relative to control; assay type: protein-complex assay
Caspase-1 (Homo sapiens) = Caspase-1 (Homo sapiens) (UniProt P29466); experiment: Inhibition of human caspase 1 at 10 uM relative to control
Rattus norvegicus [26] = experiment: Antiinsomnic activity in rat EEG model assessed as decrease in active wake time at 15 mg/kg, po; assay type: functional, organism-based; design: dose 15 mg/kg
Summary of the method: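 Rats with EEG telemetry given 15 mg/kg orally during their active period, vehicle 20% Vitamin E TPGS in water. Sleep architecture (active wake, light sleep, delta and REM sleep) scored from EEG.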

[27] = target: GABA-A receptor; alpha-5/beta-3/gamma-2 (Homo sapiens) (UniProt P18507+P28472+P31644); experiment: Inhibition of human GABA alpha5beta3gamma2 receptor muscimol binding site at 10 uM relative to control; assay type: protein-complex assay
[28] = target: Substance-P receptor (Homo sapiens) (UniProt P25103); experiment: Inhibition of human NK1 receptor at 10 uM relative to control
[29] = target: Prostaglandin E2 receptor EP3 subtype (Homo sapiens) (UniProt P43115); experiment: Inhibition of human prostanoid EP3 receptor at 10 uM relative to control
[30] = target: 5-hydroxytryptamine receptor 1B (Rattus norvegicus) (UniProt P28564); experiment: Inhibition of rat 5-HT1B receptor at 10 uM relative to control
[31] = target: Endothelin-converting enzyme 1 (Homo sapiens) (UniProt P42892); experiment: Inhibition of human ECE-1 at 10 uM relative to control
[32] = target: Alpha-2C adrenergic receptor (Homo sapiens) (UniProt P18825); experiment: Inhibition of human alpha2C adrenergic receptor at 10 uM relative to control
[33] = target: Interstitial collagenase (Homo sapiens) (UniProt P03956); experiment: Inhibition of human MMP-1 at 10 uM relative to control
[34] = target: Substance-K receptor (Homo sapiens) (UniProt P21452); experiment: Inhibition of human NK2 receptor at 10 uM relative to control
[35] = target: Adrenergic receptor alpha-2 (Rattus norvegicus) (UniProt P22086+P19328+P22909); experiment: Inhibition of rat alpha2 adrenergic receptor at 10 uM relative to control

T3 sequence (P41595 whole entry): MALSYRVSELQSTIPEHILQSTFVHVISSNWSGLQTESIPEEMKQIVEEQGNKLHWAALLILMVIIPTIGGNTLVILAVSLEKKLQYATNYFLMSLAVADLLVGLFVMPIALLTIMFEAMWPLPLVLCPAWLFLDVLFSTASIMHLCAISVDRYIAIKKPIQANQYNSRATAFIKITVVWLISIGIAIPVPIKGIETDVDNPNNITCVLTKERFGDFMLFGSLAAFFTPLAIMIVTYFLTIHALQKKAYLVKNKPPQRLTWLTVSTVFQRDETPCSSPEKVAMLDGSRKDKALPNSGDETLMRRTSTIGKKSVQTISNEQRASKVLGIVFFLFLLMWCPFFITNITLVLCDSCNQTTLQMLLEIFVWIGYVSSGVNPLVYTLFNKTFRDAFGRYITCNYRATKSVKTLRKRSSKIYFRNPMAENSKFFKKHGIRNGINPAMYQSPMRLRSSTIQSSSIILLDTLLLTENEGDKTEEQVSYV
Sequence of 5-hydroxytryptamine receptor 1B (Rattus norvegicus) (P28564 whole entry): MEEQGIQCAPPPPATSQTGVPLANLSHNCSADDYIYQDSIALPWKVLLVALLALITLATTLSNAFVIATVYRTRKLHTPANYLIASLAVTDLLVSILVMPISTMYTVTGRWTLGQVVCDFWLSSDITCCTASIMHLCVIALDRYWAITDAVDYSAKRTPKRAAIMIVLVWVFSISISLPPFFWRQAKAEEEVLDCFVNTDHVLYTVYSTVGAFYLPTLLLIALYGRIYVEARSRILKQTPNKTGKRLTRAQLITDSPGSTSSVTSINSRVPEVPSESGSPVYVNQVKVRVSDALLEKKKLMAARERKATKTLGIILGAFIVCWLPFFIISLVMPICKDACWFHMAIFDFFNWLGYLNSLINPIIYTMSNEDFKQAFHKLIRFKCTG
Sequence of Macrophage metalloelastase (Homo sapiens) (P39900 106-470 limits assumed): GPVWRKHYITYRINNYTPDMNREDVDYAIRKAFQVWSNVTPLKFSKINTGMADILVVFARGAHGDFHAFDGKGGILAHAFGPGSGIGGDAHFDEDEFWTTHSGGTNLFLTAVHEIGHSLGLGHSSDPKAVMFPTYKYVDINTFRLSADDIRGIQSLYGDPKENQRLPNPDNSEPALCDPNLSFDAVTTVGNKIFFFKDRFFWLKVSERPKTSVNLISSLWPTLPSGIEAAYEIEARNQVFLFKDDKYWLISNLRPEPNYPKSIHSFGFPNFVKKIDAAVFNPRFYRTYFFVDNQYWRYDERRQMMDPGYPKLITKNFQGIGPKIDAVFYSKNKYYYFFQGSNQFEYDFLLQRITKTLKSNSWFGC
Sequence of Neuropeptide Y receptor type 2 (Homo sapiens) (P49146 whole entry): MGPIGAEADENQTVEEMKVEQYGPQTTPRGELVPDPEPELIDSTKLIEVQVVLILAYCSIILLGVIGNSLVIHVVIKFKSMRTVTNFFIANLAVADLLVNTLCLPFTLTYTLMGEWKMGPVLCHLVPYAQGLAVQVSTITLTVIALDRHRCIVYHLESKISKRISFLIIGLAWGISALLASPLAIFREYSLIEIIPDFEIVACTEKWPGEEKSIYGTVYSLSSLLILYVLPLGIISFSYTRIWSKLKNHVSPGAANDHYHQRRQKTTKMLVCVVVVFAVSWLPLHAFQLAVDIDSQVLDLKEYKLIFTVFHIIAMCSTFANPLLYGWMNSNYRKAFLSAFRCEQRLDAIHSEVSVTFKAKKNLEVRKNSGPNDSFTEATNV
Sequence of Prostaglandin D2 receptor (Homo sapiens) (Q13258 whole entry): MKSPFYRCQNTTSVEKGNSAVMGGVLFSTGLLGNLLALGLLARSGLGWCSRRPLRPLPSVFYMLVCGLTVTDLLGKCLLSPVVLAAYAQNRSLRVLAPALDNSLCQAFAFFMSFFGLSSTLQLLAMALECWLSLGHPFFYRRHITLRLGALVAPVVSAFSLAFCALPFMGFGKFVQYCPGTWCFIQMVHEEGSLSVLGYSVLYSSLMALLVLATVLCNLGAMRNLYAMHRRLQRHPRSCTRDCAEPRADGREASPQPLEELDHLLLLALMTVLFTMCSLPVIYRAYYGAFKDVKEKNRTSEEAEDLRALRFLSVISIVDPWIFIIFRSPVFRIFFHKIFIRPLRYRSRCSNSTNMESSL
Sequence of Peroxisome proliferator-activated receptor gamma (Homo sapiens) (P37231 whole entry): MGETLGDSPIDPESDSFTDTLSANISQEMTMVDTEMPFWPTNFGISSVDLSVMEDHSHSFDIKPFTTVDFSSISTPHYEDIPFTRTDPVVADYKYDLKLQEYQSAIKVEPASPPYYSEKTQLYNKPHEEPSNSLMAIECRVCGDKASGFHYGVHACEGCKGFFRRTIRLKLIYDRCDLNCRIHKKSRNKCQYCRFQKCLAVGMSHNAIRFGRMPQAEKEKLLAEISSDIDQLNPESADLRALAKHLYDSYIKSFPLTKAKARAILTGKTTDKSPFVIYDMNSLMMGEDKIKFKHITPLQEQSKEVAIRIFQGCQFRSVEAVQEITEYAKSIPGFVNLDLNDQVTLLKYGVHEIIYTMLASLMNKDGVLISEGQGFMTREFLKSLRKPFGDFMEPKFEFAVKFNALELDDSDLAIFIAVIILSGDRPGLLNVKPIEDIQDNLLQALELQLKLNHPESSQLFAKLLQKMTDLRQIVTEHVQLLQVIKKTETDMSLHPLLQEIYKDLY
Sequence of Endothelin-converting enzyme 1 (Homo sapiens) (P42892 whole entry): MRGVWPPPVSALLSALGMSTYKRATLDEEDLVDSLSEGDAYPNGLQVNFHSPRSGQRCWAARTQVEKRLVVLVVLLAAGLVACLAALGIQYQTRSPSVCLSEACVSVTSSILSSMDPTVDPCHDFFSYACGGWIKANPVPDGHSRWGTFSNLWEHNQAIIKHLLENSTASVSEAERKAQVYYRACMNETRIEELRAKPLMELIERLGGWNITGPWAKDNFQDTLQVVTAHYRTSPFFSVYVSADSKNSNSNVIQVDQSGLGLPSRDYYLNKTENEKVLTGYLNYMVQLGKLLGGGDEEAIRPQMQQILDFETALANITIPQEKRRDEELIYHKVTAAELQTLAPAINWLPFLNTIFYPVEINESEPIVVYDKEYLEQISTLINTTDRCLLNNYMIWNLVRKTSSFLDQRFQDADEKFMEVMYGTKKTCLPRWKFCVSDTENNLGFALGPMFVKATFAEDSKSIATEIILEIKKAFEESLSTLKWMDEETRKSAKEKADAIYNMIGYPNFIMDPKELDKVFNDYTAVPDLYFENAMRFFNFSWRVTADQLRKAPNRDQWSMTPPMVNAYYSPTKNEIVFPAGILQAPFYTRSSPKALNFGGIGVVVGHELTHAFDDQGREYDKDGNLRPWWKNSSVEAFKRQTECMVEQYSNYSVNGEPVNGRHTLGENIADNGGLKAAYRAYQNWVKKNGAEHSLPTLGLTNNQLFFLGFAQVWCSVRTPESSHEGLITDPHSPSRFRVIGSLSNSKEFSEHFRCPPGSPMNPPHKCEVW
Sequence of Galanin receptor type 1 (Homo sapiens) (P47211 whole entry): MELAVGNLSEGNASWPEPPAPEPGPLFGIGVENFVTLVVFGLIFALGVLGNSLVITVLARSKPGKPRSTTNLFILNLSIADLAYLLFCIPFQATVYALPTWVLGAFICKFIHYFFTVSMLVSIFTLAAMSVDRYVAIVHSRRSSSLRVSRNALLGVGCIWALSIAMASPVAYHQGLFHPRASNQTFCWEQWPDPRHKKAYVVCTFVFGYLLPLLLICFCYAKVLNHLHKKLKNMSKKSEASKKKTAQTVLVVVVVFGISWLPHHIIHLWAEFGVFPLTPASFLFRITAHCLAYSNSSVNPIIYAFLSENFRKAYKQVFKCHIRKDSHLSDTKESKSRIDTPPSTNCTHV
Sequence of Cysteinyl leukotriene receptor 1 (Homo sapiens) (Q9Y271 whole entry): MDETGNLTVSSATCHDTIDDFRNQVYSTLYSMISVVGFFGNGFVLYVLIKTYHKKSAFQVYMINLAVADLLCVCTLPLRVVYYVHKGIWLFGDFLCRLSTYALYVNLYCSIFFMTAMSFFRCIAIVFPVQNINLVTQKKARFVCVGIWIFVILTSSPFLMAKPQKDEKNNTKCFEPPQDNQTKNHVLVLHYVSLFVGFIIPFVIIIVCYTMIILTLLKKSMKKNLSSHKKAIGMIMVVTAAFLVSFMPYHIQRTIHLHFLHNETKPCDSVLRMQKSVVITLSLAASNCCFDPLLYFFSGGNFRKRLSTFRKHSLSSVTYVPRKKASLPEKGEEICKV
Sequence of Substance-K receptor (Homo sapiens) (P21452 whole entry): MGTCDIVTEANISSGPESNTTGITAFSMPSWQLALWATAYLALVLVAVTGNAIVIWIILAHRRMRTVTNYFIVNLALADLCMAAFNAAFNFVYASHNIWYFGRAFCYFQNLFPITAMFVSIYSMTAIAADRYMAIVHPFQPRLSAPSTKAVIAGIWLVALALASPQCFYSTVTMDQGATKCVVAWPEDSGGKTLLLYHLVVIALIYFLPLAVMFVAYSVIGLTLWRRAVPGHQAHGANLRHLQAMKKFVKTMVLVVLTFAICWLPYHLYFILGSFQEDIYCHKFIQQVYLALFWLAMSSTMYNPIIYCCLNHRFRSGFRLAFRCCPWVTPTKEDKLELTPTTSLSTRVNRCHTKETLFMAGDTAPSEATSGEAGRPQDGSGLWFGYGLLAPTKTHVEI
Sequence of Interstitial collagenase (Homo sapiens) (P03956 whole entry): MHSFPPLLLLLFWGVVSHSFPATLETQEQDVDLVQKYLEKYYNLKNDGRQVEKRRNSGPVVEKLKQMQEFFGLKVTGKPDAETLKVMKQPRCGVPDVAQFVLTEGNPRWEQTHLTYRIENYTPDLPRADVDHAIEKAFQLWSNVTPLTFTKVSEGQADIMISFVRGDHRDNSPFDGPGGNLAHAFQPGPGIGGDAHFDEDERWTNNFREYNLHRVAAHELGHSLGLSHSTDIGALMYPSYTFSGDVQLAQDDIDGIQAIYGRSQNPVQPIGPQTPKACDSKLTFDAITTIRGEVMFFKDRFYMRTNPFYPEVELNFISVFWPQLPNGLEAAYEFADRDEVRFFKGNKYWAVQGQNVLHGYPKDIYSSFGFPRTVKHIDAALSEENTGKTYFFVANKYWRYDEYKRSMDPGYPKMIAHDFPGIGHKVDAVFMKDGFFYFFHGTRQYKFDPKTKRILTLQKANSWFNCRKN

With `COc1ccc(CNC(=O)c2cc(-c3cc(Cl)cc(Cl)c3)cnc2-c2cccnc2)cc1OC` the inhibition [1] was 4%, the inhibition [2] was 21% and the inhibition (Rattus norvegicus [3]) was 9%. It also gave an inhibition [4] of 9%, an inhibition [5] of 2% and an inhibition [6] of 11%. It also gave an inhibition [7] of -4%, an inhibition [8] of 0% and an inhibition [9] of 13%. The inhibition (Homo sapiens [10]) was -1%, the inhibition [11] was 5% and the inhibition [12] was -6%. The inhibition [13] was 14%, the Ratio Ki (Homo sapiens [14]) was 1350 and the inhibition [15] was 26%. For the same molecule, the inhibition [16] was 9%, the inhibition [17] was 10% and the inhibition [18] was 6%. For the same molecule, the inhibition [19] was 9%, the inhibition [20] was 3% and the inhibition [21] was 69%. It also gave an inhibition [22] of 52%, an inhibition [23] of 16% and an inhibition [24] of 3%. The inhibition [25] was 39%, the inhibition (Caspase-1 (Homo sapiens)) was 4% and the Activity (Rattus norvegicus [26]) was “Active”. The inhibition [27] was 14%, the inhibition [28] was 26% and the inhibition [29] was 19%. For the same molecule, the inhibition [30] was 73%, the inhibition [31] was -10% and the inhibition [32] was 5%. The inhibition [33] was 4%, the inhibition [34] was 25% and the inhibition [35] was 37%.
